According to ChEMBL document CHEMBL3120104, “Discovery of the first C-nucleoside HCV polymerase inhibitor (GS-6620) with demonstrated antiviral response in HCV infected patients” (J Med Chem, 2014):
Converted amounts (≈) assume the structure as drawn.

Assays:
[1] = Metabolic stability in serum (unknown origin); assay type: ADME
[2] = tested on: Hepatitis C virus; experiment: Antiviral activity against HCV genotype 1 infected in human patient assessed as viral load reduction at 900 mg, bid relative to placebo; assay type: functional, Hepacivirus hominis
[3] = tested on: Hepatitis C virus; experiment: Antiviral activity against HCV genotype 2a; assay type: functional, organism-based, Hepacivirus hominis; settings: pooled result: one value given for 8 cell lines, strains, targets or settings
Method in brief: (§1)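 Multiplex replicon assay carrying a renilla luciferase reporter, with stable GT1b, 1a and 2a replicons and chimeric 2b, 3a, 4a, 5a and 6a replicons. 2000 replicon cells/well in medium without Geneticin. Ten-step 1:3 serial dilutions, four replicates, 0.44% DMSO final. Incubated 3 days at 37 °C, 5% CO₂. Luminescence normalised to DMSO wells and to protease-inhibitor (ITMN-191) wells. EC50 from a four-parameter Hill fit.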

[4] = tested on: Homo sapiens; experiment: Toxicity in human patient infected with HCV genotype 1 administered twice a day for 5 days; assay type: organism-based; settings: in vivo, 120 h
Method in brief: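 Randomized, double-blind, placebo-controlled multiple-dose escalation in treatment-naive patients chronically infected with HCV genotype 1. Nine cohorts (8 active, 2 placebo each) received 50 mg once daily up to 900 mg BID, fed or fasted, for 5 days. Safety, tolerability and viral load were assessed.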

[5] = tested on: Hepatitis C virus; experiment: Antiviral activity against HCV genotype 1 infected in human patient assessed as viral load reduction at 900 mg administered as tablet formulation bid for 5 days relative to baseline control; assay type: functional, Hepacivirus hominis
Method in brief: (§2)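 Randomized, double-blind, placebo-controlled, multiple-dose, dose-escalation trial in treatment-naive patients chronically infected with HCV genotype 1. Cohorts had eight active and two placebo subjects. Doses ran from 50 mg once daily to 900 mg BID, fed or fasted, for 5 days. Read-out was median viral load change (log10 IU/mL) from baseline.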

[6] = tested on: Hepatitis C virus; experiment: Antiviral activity against HCV genotype 1 infected in human patient assessed as viral load reduction at 450 mg administered as solution bid relative to baseline control; assay type: functional, Hepacivirus hominis; method in brief: as §2
[7] = tested on: Syrian golden hamster; experiment: Cmax in golden syrian hamster assessed as liver triphosphate level at 1 mg/kg, iv by LC/MS/MS analysis; assay type: ADME, organism-based, Mesocricetus auratus; design: dose 1 mg/kg, route intravenous; settings: in vivo
Method in brief: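 Golden Syrian hamsters in groups of 12, dosed iv at 1 mg-equiv/kg in EtOH/PEG400/water adjusted to pH 4 with HCl (0.5 mg-equiv/mL). Liver homogenised in ice-cold 70% MeOH with 0.1% KOH, 67 mM EDTA and 0.25 μM Cl-ATP internal standard, then centrifuged, dried and reconstituted. Triphosphate measured by LC/MS/MS; endogenous ATP checked for sample stability.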

[8] = Lipophilicity, log D of the compound by HPLC/UV method; assay type: physicochemical
Method in brief: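 A 10 mM DMSO stock was diluted 1:100 into 1:1 acetonitrile/water, shaken 30 min, and analysed by HPLC/UV on a C18 column with 20 mM ammonium acetate/acetonitrile mobile phase.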

[9] = Toxicity in rat after 7 days; assay type: organism-based; settings: in vivo
Method in brief: (§3)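 Nonclinical 7-day toxicology study with daily dosing up to 300 mg/(kg day) in rats and up to 75 mg/(kg day) in dogs; NOAEL set from test-article related findings.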

[10] = tested on: Hepatitis C virus; experiment: Antiviral activity against HCV genotype 1b infected in human HuH7 cells assessed as inhibition of viral replication after 3 days by luminescence assay; assay type: functional, organism-based, Hepacivirus hominis; settings: Huh-7, 72 h; method in brief: as §1
[11] = Oral absorption in beagle dog at 5 mg/kg, po by LC/MS/MS analysis; assay type: ADME, organism-based, Canis lupus familiaris; design: dose 5 mg/kg, route oral; settings: in vivo
Method in brief: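 Naive male beagle dogs were dosed once, orally at 5 mg/kg in EtOH/PEG 400/50 mM citrate buffer pH 4 (5/40/55), or intravenously at 0.5 mg/kg for reference. Plasma was sampled over 24 h and processed by acetonitrile precipitation. Bioavailability %F = AUC_po × Dose_iv / (AUC_iv × Dose_po).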

[12] = Toxicity in dog after 7 days; assay type: organism-based, Canis lupus familiaris; settings: in vivo; method in brief: as §3
[13] = tested on: Hepatitis C virus; experiment: Selectivity ratio of EC50 for HCV harboring NS5B RNA dependent RNA polymerase S282T mutant to EC50 for wild-type HCV; assay type: functional, Hepacivirus hominis
[14] = Efflux ratio of apparent permeability across human Caco2 cells at 100 uM; assay type: ADME, cell-based; settings: Caco-2
Method in brief: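 Caco-2 monolayers grown to confluence for at least 21 days; membrane integrity checked by TEER after equilibration in transport buffer. Compound added to apical or basolateral side (duplicate wells) to give forward and reverse permeability. Receiver samples taken at 1 and 2 h, acetonitrile-precipitated, and quantified by LC/MS/MS. Papp calculated from receiver slope, volume and monolayer area. Recovery also measured.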

[15] = Cytotoxicity against human HuH7 cells after 3 days by fluorescence assay; assay type: cell-based; settings: Huh-7 cells
Method in brief: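 Huh-7 HCV replicon cells were seeded at 2000 cells/well in medium without Geneticin. Compounds were added as ten-point 1:3 DMSO dilutions in quadruplicate (final DMSO 0.44%), with […] as the 100% cytotoxicity control. After 3 days at 37 °C, cells were washed and given 400 nM calcein AM for 30 min at RT, and fluorescence read at ex 490/em 520 nm. Signal was normalized to DMSO and puromycin wells, and CC50 taken from a four-parameter Hill fit.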

[16] = tested on: Syrian golden hamster; experiment: Cmax in golden syrian hamster assessed as liver triphosphate level at 5 mg/kg, po by LC/MS/MS analysis; assay type: ADME, organism-based, Mesocricetus auratus; design: dose 5 mg/kg, route oral; settings: in vivo
Method in brief: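 Groups of 12 Golden Syrian hamsters were dosed orally at 5 mg-equiv/kg. Vehicle was EtOH/PEG400/water buffered with 50 mM pH 4 citrate at 2.5 mg-equiv/mL. Liver was homogenized in four volumes of ice-cold 0.1% KOH/67 mM EDTA in 70% MeOH containing 0.25 μM Cl-ATP, then centrifuged, dried and reconstituted in 1 mM ammonium phosphate pH 7.0. Triphosphate was measured by LC/MS/MS, with endogenous ATP checked for sample stability.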

[17] = Metabolic stability in human liver S9 fraction assessed as extraction at 2 uM after 90 mins by LC/MS/MS analysis; assay type: ADME, subcellular; settings: read-out: Stability
Method in brief: (§4)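 Compound at 2 μM was incubated with human intestinal or hepatic S9 fraction plus NADPH and UDPGA for 90 min at 37 °C. Time-point samples were quenched in aqueous acetonitrile/methanol with internal standard and analysed by LC/MS/MS. Half-life came from an exponential first-order fit, and hepatic extraction was predicted from half-life using the well-stirred model.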

[18] = AUC (0 to infinity) in jagular vein cannulated beagle dog at 0.5 mg/kg, iv by LC/MS/MS analysis; assay type: ADME, organism-based, Canis lupus familiaris; design: time infinity, dose 0.5 mg/kg, route intravenous; settings: plasma
Method in brief: (§5)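 Naive male beagle dogs got a single intravenous infusion of 0.5 mg/kg in EtOH/PEG 400/water 5/20/75, adjusted to pH 4 with HCl. EDTA-K3 blood was collected over 24 h and plasma isolated. Plasma was precipitated with acetonitrile to a final 60%, filtered, dried, reconstituted in 20% acetonitrile and analysed.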

[19] = tested on: Huh-7; experiment: Prodrug coversion in human HuH7 cells assessed as triphosphate formation at 10 uM after 24 hrs by liquid chromatography coupled with mass spectrometry; assay type: ADME, cell-based; settings: huh-7, 24 h
Method in brief: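 Huh-7 cells carrying the GT1b replicon, grown to confluency in 12-well plates (0.88 × 10⁶ cells/well). Exposed 24 h to 10 μM compound, then washed with ice-cold saline and extracted overnight in frozen 70% methanol. Dried extract resuspended in 1 mM ammonium phosphate pH 8.5. Triphosphate quantified by LC/triple-quadrupole MS.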

[20] = Aqueous solubility of the compound in phosphate buffer at pH 7 by reverse-phase UPLC-UV method; assay type: physicochemical
Method in brief: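 Excess solid was suspended in pH 7 phosphate buffer at ambient temperature, sonicated, then stirred for at least 2 h. After centrifugation, the supernatant was quantified by reverse-phase UPLC-UV.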

[21] = Permeability across basolateral to apical side in human Caco2 cells at 10 uM after 1 to 2 hrs by LC/MS/MS analysis; assay type: ADME, cell-based; settings: Caco-2, read-out: permeability
Method in brief: (§6)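 Caco-2 monolayers were grown at least 21 days, and membrane integrity was checked by TEER after buffer equilibration. Test compound was dosed at 10 μM on the apical or basolateral side, in duplicate wells. Receiver samples at 1 and 2 h were precipitated with acetonitrile plus internal standard and run by LC/MS/MS.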

[22] = Oral bioavailability in golden syrian hamster at 5 mg/kg; assay type: ADME, organism-based, Mesocricetus auratus; settings: in vivo
[23] = Half life in human intestinal S9 fraction at 2 uM by LC/MS/MS analysis; assay type: ADME, Intestine; method in brief: as §4
[24] = Permeability across apical to basolateral side in human Caco2 cells at 10 uM after 1 to 2 hrs by LC/MS/MS analysis; assay type: ADME, cell-based; settings: Caco-2, read-out: permeability; method in brief: as §6
[25] = AUC (0 to infinity) in portal vein cannulated beagle dog at 0.5 mg/kg, iv by LC/MS/MS analysis; assay type: ADME, organism-based, Canis lupus familiaris; design: time infinity, dose 0.5 mg/kg, route intravenous; settings: plasma; method in brief: as §5
[26] = target: DNA-directed RNA polymerase, mitochondrial (Homo sapiens) (UniProt O00411); experiment: Inhibition of mitochondrial RNA polymerase (unknown origin) assessed as inhibition of single nucleotide incorporation; settings: concentration not given here
Chain of DNA-directed RNA polymerase, mitochondrial (Homo sapiens) (O00411 whole entry): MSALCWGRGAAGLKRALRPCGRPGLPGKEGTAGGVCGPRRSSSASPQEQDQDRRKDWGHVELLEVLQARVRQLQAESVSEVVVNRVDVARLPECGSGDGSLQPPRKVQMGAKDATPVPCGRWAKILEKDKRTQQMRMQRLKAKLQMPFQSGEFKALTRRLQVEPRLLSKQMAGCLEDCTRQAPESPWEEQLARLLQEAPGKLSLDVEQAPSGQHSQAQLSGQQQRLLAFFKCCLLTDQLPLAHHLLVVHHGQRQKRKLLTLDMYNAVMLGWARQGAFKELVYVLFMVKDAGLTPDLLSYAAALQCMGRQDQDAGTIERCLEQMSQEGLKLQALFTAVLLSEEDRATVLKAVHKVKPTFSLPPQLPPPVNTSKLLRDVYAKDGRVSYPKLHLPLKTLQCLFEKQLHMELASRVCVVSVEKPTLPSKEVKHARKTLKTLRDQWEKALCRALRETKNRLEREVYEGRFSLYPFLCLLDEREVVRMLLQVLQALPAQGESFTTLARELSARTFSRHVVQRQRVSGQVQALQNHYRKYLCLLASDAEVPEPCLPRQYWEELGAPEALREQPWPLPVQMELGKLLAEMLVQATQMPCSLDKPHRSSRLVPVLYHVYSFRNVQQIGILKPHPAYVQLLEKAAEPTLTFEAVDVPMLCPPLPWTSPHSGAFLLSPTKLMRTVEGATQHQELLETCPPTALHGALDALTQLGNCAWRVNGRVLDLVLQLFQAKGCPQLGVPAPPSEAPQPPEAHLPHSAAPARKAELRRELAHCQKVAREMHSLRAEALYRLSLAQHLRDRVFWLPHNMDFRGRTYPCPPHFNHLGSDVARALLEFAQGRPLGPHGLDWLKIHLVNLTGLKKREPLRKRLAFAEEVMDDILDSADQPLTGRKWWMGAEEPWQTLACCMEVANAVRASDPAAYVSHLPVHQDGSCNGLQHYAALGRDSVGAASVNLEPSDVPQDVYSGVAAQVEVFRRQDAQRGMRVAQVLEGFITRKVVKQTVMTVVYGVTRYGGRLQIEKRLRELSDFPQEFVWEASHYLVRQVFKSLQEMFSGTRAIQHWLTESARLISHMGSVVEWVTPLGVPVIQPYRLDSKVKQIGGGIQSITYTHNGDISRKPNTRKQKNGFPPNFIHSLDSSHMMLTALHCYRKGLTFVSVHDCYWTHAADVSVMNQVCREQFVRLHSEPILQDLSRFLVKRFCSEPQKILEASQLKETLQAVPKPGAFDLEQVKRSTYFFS
Method in brief: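 Reactions started with 500 μM (final) natural NTP or NTP analog. Time-point aliquots were quenched in EDTA/formamide, heated to 65 °C, resolved on 20% polyacrylamide/8 M urea gels, and product formation quantified by phosphorimaging.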

[27] = Inhibition of HCV genotype 1b recombinant NS5B RNA dependent RNA polymerase using sshRNA as substrate incubated for 5 mins prior to compound addition measured after 90 mins in presence of [33P]GTP
[28] = Toxicity in po dosed Sprague-Dawley rat assessed as necrosis in organs administered qd for 7 days; assay type: organism-based; settings: in vivo
[29] = tested on: Rattus norvegicus; experiment: Toxicity in Sprague-Dawley rat assessed as death at 20 to 40 mg/kg, po qd for 7 days; assay type: organism-based; design: dose 20-40 mg/kg, route oral; settings: in vivo, 168 h

Structure (SMILES) | Stability [1] | Cmax [7] [µM] | logD [8] | EC50 [10] [µM] | Fa [11] [%] | CC50 at 72 h [15] [µM] | Cmax [16] [µM] | Drug metabolism [19] [µM] | inhibition [26] [%] | further results
CC(C)OC(=O)[C@H](C)N[P@](=O)(OC[C@H]1O[C@@](C#N)(c2ccc3c(N)ncnn23)[C@](C)(O)[C@@H]1OC(=O)C(C)C)Oc1ccccc1 [GS-6620] | Stable | – | – | – | – | – | – | – | – | Activity [2]: 1.14 log10IU/ml; EC50 [3]: 0.068 µM; MTD [4]: 900 mg; Activity [5]: 1.73 log10IU/ml; Activity [6]: 1.63 log10IU/ml
CC(C)OC(=O)[C@H](C)NP(=O)(OC[C@H]1O[C@@](C#N)(c2ccc3c(N)ncnn23)[C@](C)(O)[C@@H]1OC(=O)C(C)C)Oc1ccccc1 (some centres not stated) | Stable | 4.5 | 2.9 | 0.61 | 88 | 47 | 3.67 | – | – | NOAEL at 168 h [9]: > 300 mg/kg/day; NOAEL at 168 h [12]: > 75 mg/kg/day; Ratio EC50 [13]: >95; efflux ratio at 100 µM [14]: < 2
CC(C)OC(=O)[C@H](C)NP(=O)(OC[C@H]1O[C@@](C#N)(c2ccc3c(N)ncnn23)[C@](C)(O)[C@@H]1O)Oc1ccccc1 (some centres not stated) | Stable | 5.65 | 1.8 | 1.05 | 10 | > 89 | 0.53 | 20 | – | hepatic extraction ratio at 1.5 h, 2 µM [17]: 0.9; AUC(0-inf) [18]: 0.16 µM·h; solubility [20]: 306 µg/mL (≈ 533 µM); Papp B→A at 10 µM [21]: 8.92 ×10⁻⁶ cm/s; bioavailability [22]: 1.9%; half-life at 2 µM [23]: > 10.2 h; Papp A→B at 10 µM [24]: 0.16 ×10⁻⁶ cm/s; AUC(0-inf) [25]: 0.99 µM·h
C[C@@]1(c2ccc3c(N)ncnn23)O[C@H](CO)[C@@H](O)[C@@]1(C)O | – | – | – | > 89 | – | – | – | – | 0.08 | IC50 [27]: 55 µM
C[C@@]1(O)[C@H](O)[C@@H](CO)O[C@H]1c1ccc2c(N)ncnn12 | – | – | – | – | – | – | – | – | 21 | NOAEL at 168 h [28]: < 5 mg/kg/day; Activity [29]: Toxic
C[C@@]1(O)[C@H](O)[C@@H](CO)O[C@@]1(C#N)c1ccc2c(N)ncnn12 | – | – | – | > 89 | – | – | – | < 0.5 | 0.03 | –
